16 molecules from ChEMBL document CHEMBL4665801, “Pyrazole-Based Lactate Dehydrogenase Inhibitors with Optimized Cell Activity and Pharmacokinetic Properties” (J Med Chem, 2020) can be followed below.

In experiment [1] the target is L-lactate dehydrogenase B chain (Homo sapiens) (UniProt P07195). Briefly: Inhibition of recombinant human LDHB using sodium pyruvate as substrate preincubated for 5 mins followed by diaphorase/resazurin addition and measured after 20 mins by fluorescence based assay. Background: Resazurin is reduced to fluorescent resorufin, in cell work by metabolically active cells.

Experiment [2] addresses T1, L-lactate dehydrogenase A chain (Homo sapiens, UniProt P00338). Briefly: Inhibition of LDHA in human MIA PaCa-2 cells assessed as decrease in lactate production incubated for 2 hrs by lactate oxidase-coupled fluorescence based assay. It is filed as cell-based.
For experiment [3], the target named is T1, L-lactate dehydrogenase A chain. Briefly: Inhibition of recombinant human LDHA using sodium pyruvate as substrate preincubated for 5 mins followed by diaphorase/resazurin addition and measured after 20 mins by fluorescence based assay.
In the next experiment the test system is MIA PaCa-2. As to the kind of experiment: Cytotoxicity against human MIA PaCa-2 cells assessed as reduction in cell viability after 48 hrs by CellTiter-Glo assay. In kind it is functional, cell-based. Conditions: MIA PaCa-2, 48 h.
The species named for the next experiment is Sus scrofa. As to the kind of experiment: Inhibition of porcine heart MDH using malic acid as substrate preincubated for 10 mins followed by substrate addition and measured after 5 mins by resazurin based fluorescence based assay. Particulars: time 15.0 min.
Another experiment deals with A673. As to the kind of experiment: Cytotoxicity against human A673 cells assessed as reduction in cell viability after 48 hrs by CellTiter-Glo assay. It is filed as functional, cell-based. Particulars: A673, 48 h. On the technique in general: ATP-based viability assays read luminescence as a measure of living cells.
Experiment [4] has as its target T1, L-lactate dehydrogenase A chain. As to the kind of experiment: Inhibition of GS[HiBiT]GS-tagged LDHA (unknown origin) expressed in HEK-293T cells measured after 1 hr by […]. In kind it is cell-based. The method, boiled down:
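HEK293T cells were transiently transfected for 24 h with CMV-driven LDHA carrying a C-terminal GS[HiBiT]GS tag, then reseeded at 2500 cells/well in DPBS with Ca/Mg and 1 g/L glucose. […] Cells were lysed with NP40, and 11S (100 nM final) plus furimazine was added.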

For experiment [5] the target is unchanged. Briefly: Inhibition of LDHA in human A673 cells assessed as decrease in lactate production incubated for 2 hrs by lactate oxidase-coupled fluorescence based assay. In kind it is cell-based.

Structures are written as SMILES. Active and inactive are the calls of the source. The rule behind the calls is not given here.

Sequence of L-lactate dehydrogenase B chain (Homo sapiens) (P07195 2-334 limits assumed): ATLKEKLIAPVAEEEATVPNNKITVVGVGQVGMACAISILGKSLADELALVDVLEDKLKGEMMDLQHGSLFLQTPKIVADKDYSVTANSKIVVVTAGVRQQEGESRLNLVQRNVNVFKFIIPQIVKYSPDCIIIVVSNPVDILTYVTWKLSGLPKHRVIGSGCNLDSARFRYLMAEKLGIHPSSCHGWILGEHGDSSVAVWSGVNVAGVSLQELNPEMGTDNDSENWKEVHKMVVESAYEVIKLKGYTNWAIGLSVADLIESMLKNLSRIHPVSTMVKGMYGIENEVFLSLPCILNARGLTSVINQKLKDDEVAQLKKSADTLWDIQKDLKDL

Consider `Cc1ccc(/C=C/c2cccc(-c3nn(-c4nc(C(=O)O)cs4)c(CC4CC4)c3Cc3ccc(S(N)(=O)=O)c(F)c3)c2)s1`, for which the inhibition entry in experiment [1] was “Active”. In addition, the IC50 in experiment [2] is 331 nM; in experiment [3], 52 nM; in the experiment on MIA PaCa-2, 471 nM; in the experiment with A673, 452 nM; in experiment [4], 158 nM; in experiment [5], 357 nM. In addition, the inhibition entry in the experiment listed under Sus scrofa was “inactive”.

In the case of `Cc1cc(C#Cc2cccc(-c3nn(-c4nc(C(=O)O)cs4)c(CCC4CC4)c3Cc3ccc(S(N)(=O)=O)c(F)c3)c2)c(C)s1`, the inhibition entry in experiment [1] was “Active”. In addition, the IC50 in experiment [2] stood at 188 nM; in experiment [3] it was 487 nM; in the experiment with MIA PaCa-2, 402 nM; in the experiment with A673 it was 402 nM; in experiment [4], 299 nM; in experiment [5], 162 nM. Besides, the inhibition result in the experiment listed under Sus scrofa was “inactive”.

As for `NS(=O)(=O)c1ccc(Cc2c(-c3ccc(F)c(C#CC(F)(F)F)c3)nn(-c3nc(C(=O)O)cs3)c2CC2CC2)cc1F`, the inhibition entry in experiment [1] is “Active”. The IC50 in experiment [2] is over 30000 nM; in experiment [3] it was 450 nM; in the experiment on MIA PaCa-2, over 30000 nM; with A673, over 30000 nM; in experiment [4] it was 14000 nM; in experiment [5] it was over 30000 nM. In the experiment filed under Sus scrofa, the inhibition result was “inactive”.

Consider `NS(=O)(=O)c1ccc(Cc2c(-c3cccc(C#Cc4ccc(Cl)s4)c3)nn(-c3nc(C(=O)O)cs3)c2CC2CC2)cc1F`, for which, in experiment [1], the inhibition result is “Active”. Moreover, the IC50 turned out to be 408 nM in experiment [2]; 167 nM in experiment [3]; 556 nM with MIA PaCa-2; 452 nM with A673; 113 nM in experiment [4]; 218 nM in experiment [5]. In addition, the inhibition entry in the experiment listed under Sus scrofa is “inactive”.

As for `CC(F)C#Cc1cc(-c2nn(-c3nc(C(=O)O)cs3)c(CC3CC3)c2Cc2ccc(S(N)(=O)=O)c(F)c2)ccc1F` (stereo not drawn), the inhibition result in experiment [1] was “Active”. The IC50 in experiment [2] stood at 822 nM; in experiment [3], 14 nM; in the experiment with MIA PaCa-2 it was 1020 nM; in the experiment with A673, 1130 nM; in experiment [4], 127 nM; in experiment [5], 800 nM. Also, in the experiment filed under Sus scrofa, the inhibition result is “inactive”.

Take `Cc1ncc(C#Cc2cccc(-c3nn(-c4nc(C(=O)O)cs4)c(CCC4CC4)c3Cc3ccc(S(N)(=O)=O)c(F)c3)c2)s1`: in experiment [1], the inhibition entry is “Active”. The IC50 came out at 334 nM in experiment [2]; 24 nM in experiment [3]; 218 nM in the experiment on MIA PaCa-2; 218 nM in the experiment with A673; 17800 nM in experiment [4]; 434 nM in experiment [5]. Further, the inhibition result in the experiment listed under Sus scrofa was “inactive”.

Consider `NS(=O)(=O)c1ccc(Cc2c(-c3ccc(F)c(C#CCC4CCCO4)c3)nn(-c3nc(C(=O)O)cs3)c2CC2CC2)cc1F` (stereo not drawn), for which the inhibition result in experiment [1] was “Active”. The IC50 in experiment [2] is 937 nM; in experiment [3], 9 nM; in the experiment with MIA PaCa-2, 1220 nM; with A673, 1380 nM; in experiment [4] it was 178 nM; in experiment [5] it was 933 nM. In addition, in the experiment filed under Sus scrofa, the inhibition entry was “inactive”.

Regarding `NS(=O)(=O)c1ccc(Cc2c(-c3ccc(F)c(C#CCC4CC4)c3)nn(-c3nc(C(=O)O)cs3)c2CC2CC2)cc1F`, the inhibition entry in experiment [1] is “Active”. Moreover, the IC50 in experiment [2] was found to be 259 nM; in experiment [3], 31 nM; in the experiment with MIA PaCa-2 it was 1030 nM; in the experiment with A673, 1020 nM; in experiment [4] it was 89 nM; in experiment [5], 234 nM. Moreover, in the experiment listed under Sus scrofa, the inhibition entry was “inactive”.

In the case of `N#CC#Cc1cc(-c2nn(-c3nc(C(=O)O)cs3)c(CC3CC3)c2Cc2ccc(S(N)(=O)=O)c(F)c2)ccc1F`, the inhibition result in experiment [1] is “Active”. Moreover, the half-inhibitory concentration (IC50) in experiment [2] was 4400 nM; in experiment [3] it was 15 nM; with MIA PaCa-2, over 30000 nM; with A673, over 30000 nM; in experiment [4] it was 474 nM; in experiment [5] it was 4010 nM. Further, the inhibition result in the experiment filed under Sus scrofa was “inactive”.

With `NS(=O)(=O)c1ccc(Cc2c(-c3cccc(-c4ccccc4)c3)nn(-c3nc(C(=O)O)cs3)c2C2(C(F)(F)F)CC2)cc1`, in experiment [1], the inhibition result was “Active”. In addition, the IC50 in experiment [2] was 12800 nM; in experiment [3], 4100 nM; in the experiment with MIA PaCa-2 it was over 30000 nM; in the experiment on A673, over 30000 nM; in experiment [4], 303 nM; in experiment [5] it was 20200 nM. Moreover, the inhibition result in the experiment listed under Sus scrofa was “inactive”.

Regarding `NS(=O)(=O)c1ccc(Cc2c(-c3ccc(F)c(C#Cc4cccs4)c3)nn(-c3nc(C(=O)O)cs3)c2CC2CC2)cc1F`, in experiment [1], the inhibition entry was “Active”. In addition, the IC50 was 307 nM in experiment [2]; 32 nM in experiment [3]; 268 nM with MIA PaCa-2; 265 nM in the experiment on A673; 89 nM in experiment [4]; 438 nM in experiment [5]. In addition, the inhibition entry in the experiment filed under Sus scrofa was “inactive”.

Consider `CCCCC#Cc1cc(-c2nn(-c3nc(C(=O)O)cs3)c(CC3CC3)c2Cc2ccc(S(N)(=O)=O)c(F)c2)ccc1F`, for which the inhibition entry in experiment [1] was “Active”. Also, the IC50 in experiment [2] worked out at 298 nM; in experiment [3] it was 50 nM; with MIA PaCa-2 it was 845 nM; in the experiment on A673, 773 nM; in experiment [4] it was 106 nM; in experiment [5], 405 nM. Besides, the inhibition result in the experiment listed under Sus scrofa is “inactive”.

As for `NS(=O)(=O)c1ccc(Cc2c(-c3cccc(-c4ccccc4)c3)nn(-c3nc(C(=O)O)cs3)c2CC(F)(F)F)cc1`, the inhibition entry in experiment [1] is “Active”. Besides, the IC50 came to 19400 nM in experiment [2]; 274 nM in experiment [3]; 3170 nM with MIA PaCa-2; 148 nM in the experiment with A673; 15800 nM in experiment [4]; 9720 nM in experiment [5]. For the same molecule, in the experiment filed under Sus scrofa, the inhibition entry is “inactive”.

As for `NS(=O)(=O)c1ccc(Cc2c(-c3cccc(-c4ccccc4)c3)nn(-c3nc(C(=O)O)cs3)c2C2CC2(F)F)cc1` (stereo not drawn), the inhibition result in experiment [1] was “Active”. The IC50 in experiment [2] was 4760 nM; in experiment [3], 36 nM; in the experiment with MIA PaCa-2 it was 17700 nM; in the experiment on A673 it was 24400 nM; in experiment [4] it was 2530 nM; in experiment [5], 1860 nM. Also, in the experiment filed under Sus scrofa, the inhibition entry is “inactive”.

For `Cc1cnc(C#Cc2cccc(-c3nn(-c4nc(C(=O)O)cs4)c(CCC4CC4)c3Cc3ccc(S(N)(=O)=O)c(F)c3)c2)s1`, the inhibition entry in experiment [1] was “Active”. Further, the IC50 in experiment [2] turned out to be 417 nM; in experiment [3], 33 nM; with MIA PaCa-2 it was 173 nM; with A673, 180 nM; in experiment [4], 84 nM; in experiment [5] it was 364 nM. Also, the inhibition entry in the experiment filed under Sus scrofa was “inactive”.

`Cc1ncc(C#Cc2cccc(-c3nn(-c4nc(C(=O)O)cs4)c(CC4CC4)c3Cc3ccc(S(N)(=O)=O)c(F)c3)c2)s1`: in experiment [1], the inhibition entry was “Active”. For the same molecule, the IC50 is 720 nM in experiment [2]; 43 nM in experiment [3]; 641 nM with MIA PaCa-2; 532 nM in the experiment on A673; 38 nM in experiment [4]; 713 nM in experiment [5]. Also, the inhibition result in the experiment listed under Sus scrofa is “inactive”.

What is called IC50 is the concentration needed to halve the response being measured.
